Experimental data reported in ChEMBL document CHEMBL3271958, “Azaparacyclophanes. A novel class of conformationally rigid analogs of phenylethylamine and phenylpropylamine” (J Med Chem, 1976).
The source made the active and inactive calls. No cut-off for these calls is given here.

Key:
[1] = tested on: Mus musculus; assay: Induction of mydriasis in mouse assessed as […] at 100 mg/kg, ip by binocular microscopic analysis; type: functional, organism-based; set-up: dose 100 mg/kg
Method in brief: (§1)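 Mouse pupil diameter was read through a binocular microscope fitted with an ocular micrometer (Pulewka method), after dosing within the mouse behaviour screen.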

[2] = tested on: Mus musculus; assay: Sympathomimetic activity in mouse assessed as signs of exophthalmia at 100 mg/kg, ip; type: ADME, organism-based; set-up: dose 100 mg/kg, route intraperitoneal; settings: in vivo
Method in brief: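 Irwin-type mouse behavioural screen with intraperitoneal doses of 10, 30, 100 and 300 mg/kg, compound given as the hydrochloride salt. Animals were scored by observation for overt signs, including exophthalmia as an indicator of sympathomimetic activity and mydriasis. Pupil diameter was measured under a binocular microscope with an ocular micrometer.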

[3] = tested on: Rattus norvegicus; assay: Central dopaminergic activity in rat assessed as dopaminergic stimulant activity at 30 mg/kg, ip; type: ADME, organism-based; set-up: dose 30 mg/kg, route intraperitoneal; settings: in vivo
Method in brief: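 Rats carrying 6-hydroxydopamine lesions of the nigrostriatal pathway (Ungerstedt), dosed 30 mg/kg ip. Rotation was scored: ipsilateral turning indicates release of endogenous dopamine, contralateral turning indicates direct dopamine-receptor stimulation.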

[4] = tested on: Mus musculus; assay: Toxicity in mouse at 100 mg/kg, ip; type: organism-based; set-up: dose 100 mg/kg, route intraperitoneal; settings: in vivo
[5] = tested on: Mus musculus; assay: Sympathomimetic activity in mouse assessed as signs of exophthalmia and piloerection at 10 to 300 mg/kg, ip; type: ADME, organism-based; set-up: dose 10-300 mg/kg, route intraperitoneal; settings: in vivo
[6] = tested on: Mus musculus; assay: Induction of mydriasis in mouse assessed as papillary diameter at 25 mg/kg, sc by binocular microscopic analysis; type: functional, organism-based; set-up: dose 25 mg/kg; method in brief: as §1
[7] = tested on: Felis catus; assay: Sympathomimetic activity in iv dosed cat assessed as increase of heart rate and blood pressure; type: ADME, organism-based; settings: in vivo
Method in brief: (§2)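 Pentobarbital-anaesthetised cat monitored for blood pressure and heart rate. Hydrochloride salt given as cumulative iv doses of 1, 3 and 10 mg/kg, each tested against a standard acetylcholine challenge of 1 μg/kg, noting any change in the normal heart-rate and pressure responses.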

[8] = tested on: Felis catus; assay: Anticholinergic activity in cat assessed as effect on acetylcholine-induced normal heart rate and blood pressure changes at 1 to 10 mg/kg, iv; type: ADME, organism-based; set-up: dose 1-10 mg/kg, route intravenous; settings: in vivo; method in brief: as §2
[9] = tested on: Mus musculus; assay: Induction of mydriasis in mouse assessed as papillary diameter at 30 mg/kg, ip by binocular microscopic analysis; type: functional, organism-based; set-up: dose 30 mg/kg; method in brief: as §1
[10] = tested on: Mus musculus; assay: Toxicity in mouse at 30 mg/kg, ip; type: organism-based; set-up: dose 30 mg/kg, route intraperitoneal; settings: in vivo

For `CCCCc1ccc(CCCNC)cc1.Cl`, the Activity [1] was “Active”, the Activity [2] was “Toxic” and the Activity [3] was “Non-toxic”.

`CCCCCc1ccc(CCNC)cc1.O=C(O)/C=C\C(=O)O` was tested, and the Activity [1] was “inactive”, the Activity [4] was “Toxic” and the Activity [3] was “Non-toxic”.

`Cl.c1cc2ccc1CCCCCNCCC2` was tested, and the Activity [5] was “Non-toxic”, the Activity [6] was “Active” and the Activity [7] was “Non-toxic”. For the same molecule, the Activity [8] was “Non-toxic”, the Activity [9] was “Active” and the Activity [3] was “Non-toxic”.

With `O=C(O)/C=C\C(=O)O.c1cc2ccc1CCCCCCNCC2` the Activity [10] was “Toxic”, the Activity [9] was “inactive” and the Activity [3] was “Non-toxic”.
